The source of these data is ChEMBL document CHEMBL1138866, “Antitubercular nucleosides that inhibit siderophore biosynthesis: SAR of the glycosyl domain” (J Med Chem, 2006).

Assay [1] concerns the target T1, Salicyl-AMP ligase / salicyl-S-ArCP synthetase (Mycobacterium tuberculosis, UniProt P71716).
T1 sequence (P71716 whole entry): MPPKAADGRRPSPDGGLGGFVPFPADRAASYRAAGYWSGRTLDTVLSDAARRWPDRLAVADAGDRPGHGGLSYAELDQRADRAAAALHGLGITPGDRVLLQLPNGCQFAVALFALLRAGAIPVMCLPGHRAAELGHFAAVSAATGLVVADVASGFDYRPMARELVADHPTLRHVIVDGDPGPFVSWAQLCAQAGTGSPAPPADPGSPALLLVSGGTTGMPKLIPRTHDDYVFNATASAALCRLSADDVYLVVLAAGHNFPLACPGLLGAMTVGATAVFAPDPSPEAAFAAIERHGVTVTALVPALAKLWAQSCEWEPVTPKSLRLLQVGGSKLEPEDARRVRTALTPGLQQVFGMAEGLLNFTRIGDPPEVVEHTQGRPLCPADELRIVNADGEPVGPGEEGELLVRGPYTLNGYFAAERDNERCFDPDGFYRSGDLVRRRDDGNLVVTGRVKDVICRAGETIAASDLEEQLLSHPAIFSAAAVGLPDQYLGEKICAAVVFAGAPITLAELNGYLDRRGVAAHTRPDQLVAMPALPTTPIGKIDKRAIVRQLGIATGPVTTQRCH
Kind of assay: Inhibition of Mycobacterium tuberculosis MbtA by [32P]PPi-ATP exchange assay. Conditions: read-out: Ki app. Put shortly: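 Native MbtA (His6-SUMO tag removed), 7 nM, with 250 μM salicylic acid, 10 mM ATP and 1 mM PPi in 75 mM Tris-HCl pH 7.5, 10 mM MgCl2, 2 mM DTT. Inhibitor in DMSO preincubated 10 min at 23 °C, then [32P]PPi added and run 20 min at 37 °C. Charcoal-bound γ-[32P]ATP counted; duplicate data fit to Morrison equation ([E] 7.0 nM) for KIapp.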

Assay [2] relates to Mycobacterium tuberculosis. Kind of assay: Antitubercular activity against Mycobacterium tuberculosis H37Rv. The assay is classed as functional. Put shortly:
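Broth microdilution in iron-deficient GAST, in quadruplicate, with drugs from DMSO stocks and DMSO-treated control wells. Initial density 10^4–10^5 cells/assay, 37 °C, OD620 read at 10 and 14 days. MIC99 is the concentration giving complete growth inhibition.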

The subject of assay [3] is Yersinia pseudotuberculosis. The assay can be described thus: Inhibitory activity against Yersinia pseudotuberculosis ATCC 6902. The assay is classed as functional. Put shortly:
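Broth microdilution in triplicate in desferrated BHI (Chelex-treated plus 200 μM 2,2′-dipyridyl), with or without 150 μM FeCl3 for iron-rich conditions. Initial density 10^3–10^4 cells/well, compounds up to 100 μM, 1% DMSO control. Grown 24 h at 37 °C with shaking; OD600 read; MIC99.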

≈ marks a conversion by molar mass, not a printed value.

In the case of `Nc1ncnc2ncn([C@@H]3C[C@H](COS(=O)(=O)NC(=O)c4ccccc4O)[C@@H](O)[C@H]3O)c12`, in assay [1], the Ki was found to be 2.3 nM. The MIC99 in assay [2] is 1.56 µM (≈ 0.725 µg/mL); in assay [3], more than 100 µM.
Turning to `Nc1ncnc2ncn([C@@H]3O[C@H](CNS(=O)(=O)NC(=O)c4ccccc4O)[C@@H](O)[C@H]3O)c12`, the Ki in assay [1] is 3.7 nM. In assay [2], this compound came in with an MIC99 of 0.19 µM (≈ 0.0884 µg/mL).
With `Nc1ncnc2ncn([C@@H]3O[C@H](COS(=O)(=O)NC(=O)c4ccccc4O)[C@@H](O)[C@H]3O)c12`, the MIC99 in assay [2] was found to be 0.29 µM (≈ 0.135 µg/mL); in assay [3], 20 µM (≈ 9.33 µg/mL).
Turning to `Nc1ncnc2ncn(COCCOS(=O)(=O)NC(=O)c3ccccc3O)c12`, the Ki in assay [1] is 16700 nM. Besides, the MIC99 is more than 200 µM in assay [2] and more than 100 µM in assay [3].
For `Nc1ncnc2ncn([C@H]3C=C[C@@H](COS(=O)(=O)NC(=O)c4ccccc4O)C3)c12` the same measures were 830 nM, more than 200 µM and more than 100 µM.
Take `Nc1ncnc2ncn([C@H]3CC[C@@H](COS(=O)(=O)NC(=O)c4ccccc4O)C3)c12`: the Ki in assay [1] stood at 61 nM. Further, in assay [2], the MIC99 is more than 200 µM.
Take `Nc1ncnc2ncn([C@@H]3O[C@H](COS(=O)(=O)NC(=O)c4ccccc4O)C[C@H]3O)c12`: the Ki in assay [1] was determined as 3.2 nM. Further, the values for the MIC99 in assay [2] and in assay [3] were 1.56 µM (≈ 0.703 µg/mL) and 80 µM (≈ 36 µg/mL), respectively.
`Nc1ncnc2ncn([C@H]3C[C@H](O)[C@@H](COS(=O)(=O)NC(=O)c4ccccc4O)O3)c12`: the Ki in assay [1] worked out at 3.5 nM.
Regarding `NNC(=O)c1ccncc1` [ISONIAZID], in assay [2], the MIC99 was 0.18 µM (≈ 0.0247 µg/mL).

In general, MIC99 refers to an inhibitory concentration at the 99% level, which refers to growth in some studies and to a panel of isolates in others. Low values mean greater potency, high ones weaker potency.
